Laboratory results: PubChem BioAssay
Records with an inconclusive call do not appear.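 How the source made its calls, unless noted: active means inhibition over a set limit, the all-compound mean plus 3 SD, in both replicate runs; inconclusive means over that limit in just one replicate run; inactive means at or under that limit in both runs.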

How the values were obtained:
[1] = OD615 S. cerevisiae growth inhibition, permissive medium, pilot counter-assay, permissive growth control for S. cerevisiae lifespan shortening project (AID 705;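 active means growth inhibition above 25% in both replicates, a cutoff set 3 SD above the mean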); details: OD615, 24 h, at 10 µM, stronger effect = higher value
Procedure, shortened: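 Timing: 24 h exposure, 30 °C / Material: Saccharomyces cerevisiae strain carrying genetically modified DeaD replicative-lifespan system / Signal: OD at 615 nm / Compound: 10 µM single dose, 0.25% DMSO / Medium: SC raffinose/galactose permissive medium / Evaluation: reduction in yeast growth (OD615)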

[2] = Restrictive medium S. cerevisiae growth inhibition, OD615, pilot screen of yeast lifespan reduction project, restrictive growth control (AID 706;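 active means growth inhibition above a set limit, 3 SD over mean compound inhibition, in both replicates, cut at about 43% in these data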;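 further: modified DeaD lifespan yeast strain shifted to restrictive glucose medium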); details: OD615, 48 h, at 10 µM, stronger effect = higher value
Procedure, shortened: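 System: Engineered S. cerevisiae DeaD strain | Detection: OD615 | Buffer or medium: CSMM-D glucose medium | Doses: 10 µM compound, 0.25% DMSO | Timing: 4 h pre-growth plus 48 h compound exposure, 30 °C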

[3] = viability gain of MRP-1-high H69AR cells under doxorubicin, pilot screen, MRP-1 activator project, CellTiter-Glo, duplicate (AID 807;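 active means viability increase at or above a cutoff of the median across tested compounds plus 3 SD, cut at about 8.5% in these data, passing the limit was not always enough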;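 further: compound pretreatment 18-22 h then 72 h combined with doxorubicin; 0% = doxorubicin alone and 100% = vehicle without doxorubicin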); details: H69AR viability with doxorubicin, CellTiter-Glo luminescence; at 10 µM; stronger effect = higher value
[4] = growth suppression of beta-catenin knockout HCT116, pilot screen, human colon tumor cells (AID 823;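 active means cell viability at or below a set limit in both duplicate runs, the limit being the all-compound median minus 4 SD, cut at about 23% in these data, passing the limit was not always enough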;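 further: 0% = wells killed by 20 µM Hyamine and 100% = untreated DMSO cell wells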); details: CellTiter-Glo, 60 h, at 10 µM, stronger effect = lower value
[5] = growth suppression of PTEN-deleted HCT116, pilot screen, cell-based, HCT116 clonal line, CellTiter-Glo (AID 824;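 active means viability at or below 27.92% in each of two runs, the all-compound median minus 4 SD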;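 further: 0% = 20 µM Hyamine control and 100% = vehicle cell control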); details: 60 h, at 10 µM, stronger effect = lower value
[6] = inhibitors of the yeast RAM network, pilot screen, dse1pr::URA3 reporter, 5-FOA selection (AID 869);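 further: 0% = DMSO wells with no growth and 100% = 10 µM 1-NA-PP1 with full growth; RAM network block rescues cells from 5-FOA so hits raise OD615 growth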; details: S. cerevisiae dse1pr::URA3 5-FOA growth, OD615, 2 d; at 10 µM; stronger effect = higher value; strain carries analog-sensitive mutant Cbk1 kinase
[7] = RAM signaling pathway blockade in yeast – S. cerevisiae, Pdr1DBD-CYC8 efflux-inhibited sensitized strain, primary screen (AID 1298;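 active means RAM network inhibition above 8.4% in each of two replicates, 3 SD over the compound average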;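 further: 0% = DMSO untreated cells without growth and 100% = 10 µM 1-NA-PP1 full growth; higher means more yeast growth rescued from 5-FOA killing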); details: S. cerevisiae cbk1-as DSE1-URA3 strain, 5-FOA growth OD615, 2 d; at 50 µM; stronger effect = higher value

O=C(Nc1ccccc1C(=O)NCc1ccco1)NC1CCCCC1
inactive: growth inhibition [1] -5.4% | growth inhibition [2] 6.01% | viability increase [3] -3.58% | viability [4] 93.1% | viability [5] 92.8% | inhibition [6] 0.79% | RAM network inhibition [7] 0.59%

COc1ccc(C2C(C(=O)Nc3cccnc3)=C(C)Nc3nc(-c4ccco4)nn32)cc1 (configuration not stated)
inactive: growth inhibition [1] 4.86% | growth inhibition [2] -9.13% | viability increase [3] -1.69% | viability [4] 108% | viability [5] 104% | inhibition [6] 0.55% | RAM network inhibition [7] 2.07%

Brc1ccccc1Cn1c(-c2cncs2)nc2ccccc21
inactive: growth inhibition [1] -8.58% | growth inhibition [2] 25.2% | viability increase [3] -3.44% | viability [4] 79.2% | viability [5] 73.9% | inhibition [6] 0.68% | RAM network inhibition [7] 3.2%

O=C(O)CCc1ccc(-c2cccs2)n1NC(=O)c1ccc(Cl)cc1
inactive: growth inhibition [1] -6.03% | growth inhibition [2] -14.6% | viability increase [3] -3.75% | viability [4] 98% | viability [5] 93.9% | inhibition [6] 0.29% | RAM network inhibition [7] -0.58%

COCCNC(=O)C1c2cc(OC)c(OC)cc2C(=O)N(C)C1c1cccnc1 (configuration not stated)
inactive: growth inhibition [1] -5.99% | growth inhibition [2] -8.46% | viability increase [3] 0.41% | viability [4] 91.3% | viability [5] 92% | inhibition [6] -0.34% | RAM network inhibition [7] 5.06%

O=C(Nc1nnc(-c2ccc(F)cc2)o1)c1ccco1
inactive: growth inhibition [1] -6.49% | growth inhibition [2] -4.85% | viability increase [3] -3.74% | viability [4] 97.5% | viability [5] 92.8% | inhibition [6] 1.46% | RAM network inhibition [7] 0.1%

O=C(O)CCCC(=O)N1CCN(c2nc(-c3ccccc3)c3ccccc3n2)CC1
inactive: growth inhibition [1] -9.64% | growth inhibition [2] -6.36% | viability increase [3] -1.22% | viability [4] 102% | viability [5] 93% | inhibition [6] 0.83% | RAM network inhibition [7] 4.79%

CCOC(=O)c1sc(NC(=O)c2ccc(Cl)s2)cc1C
inactive: growth inhibition [1] -0.47% | growth inhibition [2] -4.72% | viability increase [3] 0.81% | viability [4] 105% | viability [5] 94.9% | inhibition [6] 2.33% | RAM network inhibition [7] 5.22%

O=C(CCS(=O)(=O)c1cccc2nonc12)NCCc1ccccc1
inactive: growth inhibition [1] -9.93% | growth inhibition [2] -23.2% | viability increase [3] -3.1% | viability [4] 103% | viability [5] 99.1% | inhibition [6] 4.24% | RAM network inhibition [7] 5.03%

COC(=O)c1cc(OC)c(OC)cc1NC(=O)C1CCCO1 (configuration not stated)
inactive: growth inhibition [1] -6.67% | growth inhibition [2] 1.77% | viability increase [3] -0.93% | viability [4] 105% | viability [5] 99.8% | inhibition [6] 0.545% | RAM network inhibition [7] 4.85%

COc1ccccc1S(=O)Cc1ccc(C(=O)NCc2ccccc2Cl)o1 (configuration not stated)
inactive: growth inhibition [1] -7.49% | growth inhibition [2] -16.8% | viability increase [3] -1.27% | viability [4] 100% | viability [5] 89.7% | inhibition [6] 2.41% | RAM network inhibition [7] 4.64%

Cn1c(=O)oc2cc(S(=O)(=O)N3CCCC(C(=O)Nc4ccc5c(c4)OCCO5)C3)ccc21 (configuration not stated)
inactive: growth inhibition [1] -0.19% | growth inhibition [2] -4.89% | viability increase [3] -1.81% | viability [4] 89.5% | viability [5] 90% | inhibition [6] 1.42% | RAM network inhibition [7] 1.66%

COc1ccc(-c2nnc3ccc(SCC(=O)N4CCCCC4)nn23)cc1OC
inactive: growth inhibition [1] 3.98% | growth inhibition [2] 18.9% | viability increase [3] -4.61% | viability [4] 98.3% | viability [5] 98.9% | inhibition [6] 0.24% | RAM network inhibition [7] 2.36%

Cc1c(NC(=O)C2CCN(S(=O)(=O)c3ccccc3)CC2)c(=O)n(-c2ccccc2)n1C
inactive: growth inhibition [1] -3.65% | growth inhibition [2] -4.28% | viability increase [3] -2.25% | viability [4] 96.5% | viability [5] 88.8% | inhibition [6] 1.45% | RAM network inhibition [7] 6.15%

Cc1c(NC(=O)CCCCCN2C(=O)C3C4C=CC(C4)C3C2=O)c(=O)n(-c2ccccc2)n1C (configuration not stated)
inactive: growth inhibition [1] 5.03% | growth inhibition [2] 5.79% | viability increase [3] -0.51% | viability [4] 103% | viability [5] 100% | inhibition [6] 0.685% | RAM network inhibition [7] 2.6%

c1ccc(Sc2nc(N3CCCCC3)nc(N3CCCCC3)n2)nc1
inactive: growth inhibition [1] 4.63% | growth inhibition [2] -1.59% | viability increase [3] 0.32% | viability [4] 89.3% | viability [5] 86.5% | inhibition [6] 0.735% | RAM network inhibition [7] 4.97%

CCOC(=O)N1CCN(C(=O)CSc2nnc(-c3ccc(C)c(C)c3)o2)CC1
inactive: growth inhibition [1] -1.67% | growth inhibition [2] 1.73% | viability increase [3] -2.44% | viability [4] 111% | viability [5] 97.4% | inhibition [6] 2.31% | RAM network inhibition [7] 4.67%

COC(=O)c1c(C)nc(C)c2c(=O)oc3ccccc3c12
inactive: growth inhibition [1] 3.52% | growth inhibition [2] 15.3% | viability increase [3] 0.64% | viability [4] 102% | viability [5] 104% | inhibition [6] 2.04% | RAM network inhibition [7] 1.99%

CCOC(=O)N1CCC(Nc2cc(C)nc3c(-c4ccccc4OC)c(C)nn23)CC1
inactive: growth inhibition [1] -2.85% | growth inhibition [2] -0.57% | viability increase [3] -6.98% | viability [4] 81.3% | viability [5] 67.8% | inhibition [6] 0.325% | RAM network inhibition [7] 4.72%

CCN1CCCC1CNC(=O)C1c2ccccc2C(=O)N(CCOC)C1c1ccc(F)cc1 (configuration not stated)
inactive: growth inhibition [1] -3.19% | growth inhibition [2] -18.9% | viability increase [3] -1.76% | viability [4] 95.6% | viability [5] 98.1% | inhibition [6] 1.17% | RAM network inhibition [7] 7.82%

Cc1cccc(-n2c(O)c(C=Nc3ccc4c(c3)OCO4)c3ccccc3c2=O)n1
inactive: growth inhibition [1] 1.54% | growth inhibition [2] -8.37% | viability increase [3] -0.5% | viability [4] 89.3% | viability [5] 80.2% | inhibition [6] 0.93% | RAM network inhibition [7] 2.46%

CSC1=NCCN1C(=O)COc1ccccc1
inactive: growth inhibition [1] 5.44% | growth inhibition [2] -6.09% | viability increase [3] 1.95% | viability [4] 97.8% | viability [5] 104% | inhibition [6] 1.57% | RAM network inhibition [7] 2.21%

CCOC(=O)C1=C(C)NC2=C(C(=O)CCC2)C1c1cc(OC)ccc1OC (configuration not stated)
inactive: growth inhibition [1] -10.6% | growth inhibition [2] -12.8% | viability increase [3] -1.47% | viability [4] 94.1% | viability [5] 96.3% | inhibition [6] 1.73% | RAM network inhibition [7] 7.52%

CC(=O)Nc1ccc(NC2(C)C(=O)c3ccccc3C2=O)cc1
inactive: growth inhibition [1] -0.27% | growth inhibition [2] -3.77% | viability increase [3] -1.88% | viability [4] 99.4% | viability [5] 102% | inhibition [6] 1.94% | RAM network inhibition [7] 1.23%

COCCCN1Cc2cccc(C(=O)O)c2C1=O
inactive: growth inhibition [1] 1.16% | growth inhibition [2] 4.03% | viability increase [3] -2.13% | viability [4] 103% | viability [5] 102% | inhibition [6] 0.525% | RAM network inhibition [7] 7.02%

COc1ccc(N2CCC(CNC(=O)Nc3ccc(C)c(C)c3)C2)cc1 (configuration not stated)
inactive: growth inhibition [1] -8.33% | growth inhibition [2] -2.14% | viability increase [3] 1.23% | viability [4] 91.2% | viability [5] 74.8% | inhibition [6] 0.77% | RAM network inhibition [7] 2.95%

COc1ccc(C(C)(C)C)cc1NC(=O)COC(=O)c1cnc(C)cn1
inactive: growth inhibition [1] -4.5% | growth inhibition [2] -5.05% | viability increase [3] -2.09% | viability [4] 97.3% | viability [5] 94.3% | inhibition [6] 0.395% | RAM network inhibition [7] 4.9%

COc1ccc(OC)c(NC(=O)c2c(NC(=O)CNCc3ccco3)sc3c2CCC3)c1
inactive: growth inhibition [1] -0.125% | growth inhibition [2] -0.495% | viability increase [3] -3.56% | viability [4] 95.8% | viability [5] 88.2% | inhibition [6] 1.28% | RAM network inhibition [7] 7.95%

COc1ccc(C2C(C(=O)N3CCN(c4ccccc4)CC3)c3ccccc3C(=O)N2C)cc1 (configuration not stated)
inactive: growth inhibition [1] -13.4% | growth inhibition [2] -17.6% | viability increase [3] -4.08% | viability [4] 69.6% | viability [5] 74.9% | inhibition [6] 2.13% | RAM network inhibition [7] 2.38%

Cn1nc(-c2ccc(Cl)cc2)c2cc(C(=O)N3CCCC3)sc21
inactive: growth inhibition [1] -8.92% | growth inhibition [2] -9.39% | viability increase [3] -2.97% | viability [4] 96.9% | viability [5] 85.7% | inhibition [6] 1.97% | RAM network inhibition [7] 3.39%

Cc1c(C(=O)NCc2ccccn2)sc2nc(-c3ccccc3)cn12
inactive: growth inhibition [1] 6.98% | growth inhibition [2] 13.1% | viability increase [3] 0.68% | viability [4] 112% | viability [5] 101% | inhibition [6] 0.91% | RAM network inhibition [7] 0.57%

Cc1ccc(C2CC(c3cccc(Br)c3)n3nc(N)nc3N2)cc1 (configuration not stated)
inactive: growth inhibition [1] 0.285% | growth inhibition [2] 22.3% | viability increase [3] -1.6% | viability [4] 68.2% | viability [5] 67.2% | inhibition [6] 1.82% | RAM network inhibition [7] 5.91%

O=C1CCC(=O)N1c1cccc(-c2nc3ccccc3o2)c1
inactive: growth inhibition [1] -7.93% | growth inhibition [2] -2.65% | viability increase [3] 0.42% | viability [4] 106% | viability [5] 105% | inhibition [6] -0.245% | RAM network inhibition [7] 4.59%

Cc1noc(C)c1S(=O)(=O)N(CC(=O)NCc1ccc(Cl)cc1)c1ccc2c(c1)OCO2
inactive: growth inhibition [1] -13.6% | growth inhibition [2] -7.5% | viability increase [3] -3.36% | viability [4] 104% | viability [5] 97.9% | inhibition [6] 2.81% | RAM network inhibition [7] 1%

CCOC(=O)N1CCC(NC(=O)CS(=O)(=O)Cc2nc(-c3ccc(C)cc3)oc2C)CC1
inactive: growth inhibition [1] -20.3% | growth inhibition [2] -37.1% | viability increase [3] 0.42% | viability [4] 75.3% | viability [5] 81.3% | inhibition [6] 0.44% | RAM network inhibition [7] 0.36%

O=C(Nc1nc2c(s1)CCCC2)c1ccc(Br)o1
inactive: growth inhibition [1] 6.52% | growth inhibition [2] -10.8% | viability increase [3] -4.11% | viability [4] 62.4% | viability [5] 64.6% | inhibition [6] 1.8% | RAM network inhibition [7] 4.86%
